Publication PMC4553143 (Circulation research, 2015)

Tests used:
[1] = tested on: granzyme B activity; format: in vivo, mouse
Outline: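 Male CMy-Tg and C57BL/6 WT mice (10–12 weeks) received OT-1 CD8+ T cells i.p. in PBS (2.0, 3.5 or 5.0 × 10^6). Dexamethasone 0.75 mg/kg or PBS i.p. daily, days 1–4. Day 4: probe i.v. (50 μL, 1 μmol/L in PBS) or ProSense 680 (2 nmol/150 μL). After 24 h: FMT-CT under anaesthesia; ex vivo FRI, 680 nm channel.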

[2] = tested on: CMy-Tg mice; test: Heart and serum markers and histology in CD8+ T cell-mediated myocarditis; format: in vivo, mouse; conditions: CMy-Tg mice 5 days post transfer of 3.5 × 10^6 OT-1 CD8+ T cells
Outline: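 CMy-Tg (n = 12) and WT (n = 4) mice received 3.5 × 10^6 OT-1 CD8+ T cells. PBS vehicle or dexamethasone (0.75 mg/kg) i.p. on days 1–4. Hearts and serum collected at day 5. Heart granzyme B and cleaved caspase-3 measured by Western blot, normalized to GAPDH. Serum granzyme B, interferon-γ and cardiac troponin-I assayed. P values versus vehicle of each strain.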

[3] = tested on: OT-1 CD8+ T cells / CMy-Tg cardiomyocytes; test: Granzyme B expression in OT-1 CD8+ T cells and co-cultures in vitro; format: cell-based, mouse
[4] = tested on: CMy-Tg mice; test: Survival study in CD8+ T cell-mediated myocarditis; format: in vivo, mouse; conditions: 0.75 mg/kg i.p. for 4 days; 2.0 × 10^6 OT-1 cells; n = 8
Outline: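 Male CMy-Tg and WT C57BL/6 mice (10–12 weeks) received 2.0, 3.5 or 5.0 × 10^6 OT-1 CD8+ T cells i.p. in PBS. Dexamethasone 0.75 mg/kg/day, freshly dissolved in sterile PBS, given i.p. in 100 μL on days 1–4 after cell transfer; controls received PBS. Survival followed for 28 days; Kaplan–Meier analysis, n = 8 per group.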

[5] = target: T1, granzyme B in lysates of CD8+ T cells (Mus musculus, UniProt P04187); test: Probe activation by lysates of CD8+ T cells; format: biochemical
T1 sequence (P04187 21-247): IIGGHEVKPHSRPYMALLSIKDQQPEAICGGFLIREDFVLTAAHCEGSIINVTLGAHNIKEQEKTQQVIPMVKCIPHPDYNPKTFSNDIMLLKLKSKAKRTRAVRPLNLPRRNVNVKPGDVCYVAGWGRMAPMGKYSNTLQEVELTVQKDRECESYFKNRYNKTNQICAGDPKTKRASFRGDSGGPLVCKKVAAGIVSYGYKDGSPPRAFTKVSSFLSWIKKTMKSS

[6] = tested on: chymotrypsin; test: Enzymatic assay of nanoprobe activation; format: biochemical; conditions: chymotrypsin 0.01 mg/mL, 82-fold excess activity; n = 3
[7] = tested on: granzyme B activity; test: Ex vivo FRI in cardiac myosin-induced experimental autoimmune myocarditis; parameters: species or system mouse; conditions: 24 hours post probe injection, 21 days after immunization
Outline: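 Balb/cByJ mice were immunized with a murine α-myosin H chain-derived peptide (n = 16); controls received PBS instead (n = 4). Granzyme B-sensitive probe given i.v. on day 20. One day later, excised hearts and sections were imaged by microscopic ex vivo FRI in the 680 nm channel. Exposure: 1 min for tissue, 30 min for heart sections.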

Molecule | granzyme B activity, fluorescence intensities in hearts ([1]; dexamethasone administration in vivo, vehicle 504±263, P=0.002) [fluorescence intensities] | serum concentrations of granzyme B, interferon-γ, and cardiac troponin-I [2] | protein levels of granzyme B and active caspase-3 in hearts ([2]; Western blot) | granzyme B protein concentrations in OT-1 CD8+ T cells and their culture medium ([3]; 48 hours of anti-CD3 stimulation) | probe signals colocalized with granzyme B activity ([3]; CMy-Tg cardiomyocytes co-cultured with OT-1 CD8+ T cells, confocal microscopy) | survival of CMy-Tg mice [4] | signal compared with ProSense 680 ([1]; CD8+ T cell-mediated myocardial injury model) | fluorescent signal from the probe incubated with lysates ([5]; lysates of Balb/c WT CD8+ T cells stimulated with anti-CD-3, 48 hours) | fluorescent signal from the probe incubated with lysates ([5]; lysates of granzyme B-deficient CD8+ T cells) | probe activation on incubation with chymotrypsin [6] | signals from the probe in heart tissues and sections, EAM Balb/cByJ vs WT mice [7]
C[C@@H]1C[C@H]2[C@@H]3CCC4=CC(=O)C=C[C@]4(C)[C@@]3(F)[C@@H](O)C[C@]2(C)[C@@]1(O)C(=O)CO [dexamethasone] | 194±77 | limited these increases | reduced these concentrations | did not mute this rise | decreased the probe signals | survived for 28 days | – | – | – | – | –
GIEFDSGGC [granzyme B-sensitive nanoprobe] | – | – | – | – | – | – | substantially higher signal | increased above baseline after 48 hours | did not demonstrate a comparable increase | activation comparable in intensity to Granzyme B | higher signals
